This note sets out measurements from the EternaBench riboswitch data.

The term apparent Kd denotes a dissociation constant that holds for the conditions of the assay.

The subject of the series is MS2 coat protein. The experiment in a line: apparent Kd, MS2 coat protein; higher = weaker binding; RNA-MaP array; FMN 200 µM where present. In outline: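 The apparent Kd comes from binding curves fitted cluster by cluster, filtered, and summarised as a median. Those curves followed SNAP-549-labelled MS2 coat protein from 0.7 or 1.5 nM, doubling to 3 µM, on Illumina sequencing-chip clusters where stalled E. coli RNA polymerase had transcribed the designs, without and then with constant ligand. The buffer was 100 mM Tris-HCl pH 7.5, 80 mM KCl, 4 mM MgCl2, BSA, DTT, yeast tRNA and Tween-20, and green signal was normalised to red-channel RNA signal and control-cluster median Fmax.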

Setting [1] is: designed as: OFF switch for flavin mononucleotide, no ligand.
[2] abbreviates: ligand present: flavin mononucleotide, designed as: OFF switch for flavin mononucleotide.
Setting [3] is: designed as: ON switch for flavin mononucleotide, no ligand.
Setting [4] is: ligand present: flavin mononucleotide, designed as: ON switch for flavin mononucleotide.

As for “GUAUCGUGAGGAUAUCAUGAUUGACUUAGUUUAUGUCAGCGUGAGAAGGCACAUGAGGAUCACCCAUGUGAUUA”, the “apparent Kd” value was 24.7 nM under setting [1] and 54.9 nM under setting [2].
“GUCCCGUCUAGCUUCAGCACAUGAGGAUCACCCAUGUCCUAGAGAAGGGCCUAGAGUUAUCAAAGGCAGGAUAUCUGCACAUGG”: the “apparent Kd” value runs as follows: under setting [1], 30.8 nM; under setting [2], 47.7 nM.
For “CGCCGACAUGAGGAUCACCCAUGUCACAACUGGUCAGGAUAUGGUAUGAUUUGGCUAUUGCCAGAAGGGACCUCAG”, the “apparent Kd” value by setting is: under setting [3], 50.5 nM; under setting [4], 21 nM.
For “AUCACCUCGUCAGGAUAUACGUCACUGCGUCAGCAGUGUGGUAAGAUCACAUGAGGAUCACCCAUGUAGAAGGGACGAGCUGAU”, the “apparent Kd” value under setting [1] stood at 14.7 nM and the “apparent Kd” value under setting [2] came out at 268 nM.
Consider “UCAUGCAUAGCGAUAUGAUCGAGAGAUCAUGUCGCUAAAUUUAGAAGGACAUGAGGAUCACCCAUGUAGGAUAUGGGAGCAUGA”, for which the “apparent Kd” value is 43 nM under setting [3] and 11 nM under setting [4].
“GUGACGGAUGUAGGAUAUGCUGACCAAUGGUCAGCAGAAGGACAUGAGGAUCACCCAUGUCAUCCUUAUAAUAAAUACCGUCAC”: under setting [2], the “apparent Kd” value came out at 18.3 nM.
As for “AGCUAGUCAGGAUAUACGAACACGUCAAAAGACUUGAAGGGACAUGAGGAUCACCCAUGUAGAAGGGACUAGCA”, the “apparent Kd” value by setting is: under setting [1], 35.1 nM; under setting [2], 123 nM.
The corresponding values for “CCUUAACAUGAGGAUCACCCAUGUGAGGAUAUGAUGCAGCAGUGGUCUACGCUGUGCAUCAGAAGGUACAUGGU” are 35.9 nM and 145 nM.
For “CUGUCGAUAUCAGGAUAUCGUUUACAUACAUGAGGAUCACCCAUGUAGAUGAUCAGCCUAAUAUACGAGAAGGGAUAUCGAUAG”, the “apparent Kd” value was found to be 9.26 nM under setting [3] and 8.59 nM under setting [4].
In the case of “UAAUCUCAGAUAGGAUAUAUAGGAUGAUUUAAGACUGAACAUGAGGAUCACCCAUGUGAUUAUCUGUAGAAGGAUCAAUGACCC”, the “apparent Kd” value stood at 389 nM under setting [3] and 348 nM under setting [4].
On to “GCAAUAGCAUGAGGAUAUGUUGGAGUUUAGACAGCAGAAGGCAUGUCAUAAGACAUGAGGAUCACCCAUGUAAUUACAAUAGCA”, for which the “apparent Kd” value under setting [3] amounted to 32.7 nM and the “apparent Kd” value under setting [4] amounted to 12.1 nM.
As to “GAGCGGGAAACAUGAGGAUCACCCAUGUGAUGUAUCCUCACGUAGGAUAUGCACACGAGAAGUGUGCAGAAGGGCGACCCGGUC”, the “apparent Kd” value under setting [1] turned out to be 1100 nM and the “apparent Kd” value under setting [2] was 1260 nM.
For “GUGUUUGAUGAGGAUAUCGUUGUGGGUAUAUAGCGAGAAGGCAUUACAUGAGGAUCACCCAUGUAGUGUGGGUU” the same measures were 26.2 nM and 49.4 nM.
Regarding “GACUGCUGAGGAUAUACAUGAGGAUCACCCAUGUGCUUCAGUAUCGAAAGAUACAUUGGUAGAAGGUAGUAGUC”, the “apparent Kd” value amounted to 11.8 nM under setting [1] and 20.8 nM under setting [2].
The corresponding values for “AUAUUUGUUUAGAAGGACAUGAGGAUCACCCAUGUCGCUGGGCGCGGGAAACCGUGCGCGGCCAUGUAGGAUAUAGGGAGAUAU” are 38.7 nM and 24.3 nM.
For “GGGUGUGAAGGAUAUACAUGAGGAUCACCCAUGUGAGAGGAGGAGGUUGAGGAGGUUGGUAGAAGGUCAGGAGG” the same measures were 169 nM and 142 nM.
Consider “GCGCUUAUACAGAAGGCCAGAGACAUGAGGAUCACCCAUGUUAGAUUGUGGAGGAUAUGUGUUUUAUUACAGAUAGUUGAGCGC”, for which the “apparent Kd” value is, setting by setting: under setting [3], 20.5 nM; under setting [4], 6.53 nM.
Take “AACAUGAGGAUCACCCAUGUCCCACCAGAAGGCUGGCGGUGGUGGUAAAGGCCACGACAAAUAACAGAGGAUAUGGUGAAUGCA”: the “apparent Kd” value is, setting by setting: under setting [3], 84.6 nM; under setting [4], 18.8 nM.
The corresponding values for “GCAUGAGACUAAGGAUAUGAUGUACCUAUAUGUGACAUGAGGAUCACCCAUGUGGUAAGUAUGAUUCAGAAGGUAGAGACAUGC” are 33.7 nM and 21.3 nM.
With “AAGAAUAGAAAGAUUAAUAUGAAUACAUGAGGAUCACCCAUGUAGGAUAUCGACGUCAAUGACGUCGAGAAGGACAAAAUAAAU”, the “apparent Kd” value turned out to be 9.44 nM under setting [1] and 9.55 nM under setting [2].
For “ACAUGAGGAUCACCCAUGUAUUCAUAGGAUAUACUACAUGAGUUUCAUUCAUGUAAACUUGUAUUGUAGAAGGAUGUUACAUGU” the same measures were 16.4 nM and 19.2 nM.
As to “UCAUACAUUCGAGGAUAUCGGUGAGAAAUCUUUCGAGAAGGCGAUUCAUGAUUUAUUAUCCUGGACAUGAGGAUCACCCAUGUA”, the “apparent Kd” value under setting [3] turned out to be 85.3 nM and the “apparent Kd” value under setting [4] was found to be 65.5 nM.
On to “GCAAUCGCAUGAGGAUAUGCUGGAGUUUAGACAGCAGAAGGCAUGUCAUAAGACAUGAGGAUCACCCAUGUAGUUACAAUGGCA”, for which the “apparent Kd” value by setting is: under setting [3], 41 nM; under setting [4], 11.9 nM.
As to “AGUCGGAGCAGAGGAUAUACAUGAGGAUCACCCAUGUAAUAAAGUGAAGCCUGGAAACAGGCAAUGUAGAAGGCUGCUCCGACA”, the “apparent Kd” value is, setting by setting: under setting [1], 28.1 nM; under setting [2], 232 nM.
Take “GUCCAGUUAGGAUAUCAAUGCCACAACAUGAGGAUCACCCAUGUUUGGGUCCCUCACCAAUGAGAAGGAACGGGAC”: the “apparent Kd” value reads like this: under setting [1], 34.7 nM; under setting [2], 99.1 nM.
Regarding “UAUUUGCAAGGAUAUGAUUUAAGUAACAUGAGGAUCACCCAUGUUUUUCCGUUGUUAUGUUCAGAAGGUGCGUGAU”, the “apparent Kd” value under setting [1] came to 58.6 nM and the “apparent Kd” value under setting [2] amounted to 74.9 nM.
For “ACAAAUGGAGGAUAUACAUGAGGAUCACCCAUGUUUAUCCUACAUAUGUGAUACUCAUGUAGAAGGCCAUAUGA” the same measures were 12.7 nM and 12.5 nM.
In the case of “CGCUGUCAUGCAGGAUAUGCAUUGGAUUACAAUGCAGAAGGGCGAUUACAUGAGGAUCACCCAUGUGUAGACAGUGAAGAAAAG”, the “apparent Kd” value is, setting by setting: under setting [3], 145 nM; under setting [4], 13.8 nM.
For “AGCAGAACGUCAGGAUAUGUGGGUACUUUAGUCACAUGAGGAUCACCCAUGUAGGACUGCGAUCAACAGAAGGGACAAUUAGCA”, the “apparent Kd” value amounted to 279 nM under setting [3] and 16.2 nM under setting [4].
For “CCGGAAACGGGUAGCUGACAUGAGGAUCACCCAUGUGUAUCACAGGAUAUGGAUCCUAAUUGGAUCCAGAAGGGUGUCAGCUAC”, the “apparent Kd” value by setting is: under setting [3], 1130 nM; under setting [4], 105 nM.
For the sequence “CCUAUGUGAGGAUAUCACUGGUCUUUUCAUUAGAUGAUCAGUGAGAAGGCACAUGAGGAUCACCCAUGUCAGUG”, the “apparent Kd” value is 90.7 nM under setting [1] and 26.7 nM under setting [2].
For “AUCCGACAUGAGGAUCACCCAUGUCAGGAUAUGGACUGACACCCAAAGGGUGGAGGAACCAGAAGGGACUGGGC” the same measures were 36 nM and 68.1 nM.
The corresponding values for “CCGGAAAUGGAGGAUAUCGUAUCGGAUACGAUACGAGAAGGCUAUACAUGAGGAUCACCCAUGUGUCCUACCGG” are 12.6 nM and 20.1 nM.
For “AAGAAUAGAAAGAUUAAUAUGAAUACAUGAGGAUCACCCAUGUAGGAUAUGCAGCUGAAUCAGCUGCAGAAGGACAAAAUAAAU”, the “apparent Kd” value was found to be 9.15 nM under setting [1] and 9.08 nM under setting [2].
For “UGAUAACAUGUAGGAUAUGCAGCAUUGACCAUUGCAGAAGGACAUGAGGAUCACCCAUGUACCGAUACAAUGGGAUCACGCAAU” the same measures were 15.3 nM and 18.5 nM.
The corresponding values for “GUUCUUCCUGUAAGGAUAUCCAUGUAUCAAAGCAUGGAGAAGGUACAUGAGGAUCACCCAUGUCACCCGCGUUA” are 20.2 nM and 45.3 nM.
For “GACUAGGCAGGAUAUACAUGAGGAUCACCCAUGUGUCUGCGUUAAGCACGUGAAGACGGUAGAAGGGCCUUCAC” the same measures were 11.6 nM and 13.5 nM.
On to “AGCCAAGCAGGAUAUGCACGUAAUAACAUGAGGAUCACCCAUGUGACCGAUUUAUGUUCUGCAGAAGGGCUUGGAA”, for which the “apparent Kd” value is, setting by setting: under setting [1], 60.3 nM; under setting [2], 63.5 nM.
On to “UGCACAUGAGGAUCACCCAUGUAUUGUUCGGUUAAUAGAAGUGAGGAUAUGCAUAAAAUAAGGUAGCAGAAGGCACAGGAUUCA”, for which the “apparent Kd” value by setting is: under setting [3], 23.9 nM; under setting [4], 25.4 nM.
As to “AAUUCGGCAGGAUAUACAUGAGGAUCACCCAUGUAAAUUUUUCGUUUAACUUGAAUGUGUAGAAGGGCCAUUUA”, the “apparent Kd” value under setting [2] amounted to 22.6 nM.
In the case of “UAAGUCUAAUGAGGAUAUCGUUAUCAAAGAUAAUGAGAAGGCAUACAAUCAUGAGGACAUGAGGAUCACCCAUGUUGUGACCAU”, the “apparent Kd” value was 40.9 nM under setting [3] and 17.6 nM under setting [4].
The corresponding values for “GAAGGCUGGUAGAAGGAUCCUCACAUGAGGAUCACCCAUGUAACAGCGGAUAGGAUAUACCGUCUUUCACGUUGGUCUCCCUAA” are 370 nM and 25.3 nM.
The corresponding values for “GAGAAUACACUCGUCUCCGCUCAACCAGAAGGGCAUGAUAAUAUUACAUGAGGAUCACCCAUGUUGCAGGAUAUGGUGAGCCUC” are 141 nM and 58.9 nM.
As for “UGCUGGUGACAGCAUCCAUCAAAACAUGAGGAUCACCCAUGUAGAAGGCUGUACGGUUACCGUACAGAGGAUAUACAAUGAUGG”, the “apparent Kd” value reads like this: under setting [1], 7.27 nM; under setting [2], 8.69 nM.
Consider “GUACAGUAGUGAGGAUAUACGAGAUCGAUAGAUCGGCGAUCCAUUUAUACAUGAGGAUCACCCAUGUAGAAGGCACUUCUGUAC”, for which the “apparent Kd” value came to 5.73 nM under setting [1] and 61.7 nM under setting [2].
In the case of “AUGACAUGCACAGGAUAUUAGGCGCAGUACAGAUAAGAAGGGUGGAUCAGCAUACAUGAGGAUCACCCAUGUUGUUGUAACAUG”, the “apparent Kd” value is, setting by setting: under setting [3], 350 nM; under setting [4], 183 nM.
Take “CAUUAAUUCAUUAUAGUUAUUAUACAGGAUAUGUUACAUGAGGAUCACCCAUGUAUUCAUGGUAAACAGAAGGGUAAUACUAGU”: the “apparent Kd” value is, setting by setting: under setting [1], 11.1 nM; under setting [2], 15.8 nM.
For the sequence “UUUGCAUACCGAGGAUAUUCAUAUAAUAAAUAAACAUGAGGAUCACCCAUGUGGCGAAAGCCUAGGGAGAAGGCGGAAUGCUUU”, the “apparent Kd” value under setting [3] turned out to be 162 nM and the “apparent Kd” value under setting [4] was found to be 30.1 nM.
